Reference: ChEMBL document CHEMBL3259588, “Anti-inflammatory drimane sesquiterpene lactones from an Aspergillus species” (Bioorg Med Chem, 2014)
The source made the active and inactive calls.

Key:
Format in all cases: cell-based
[1] = system: DLD-1; assay: Inhibition of TNF-alpha/IFN-gamma/IL-1beta-induced human CXCL10 (972 bp) promoter activity expressed in human DLD1 cells up to 260 uM after 24 hrs by […]-driven luciferase reporter assay
Summary of the method: (§1)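 DLD-1 in 24-well plates, switched to 0.5% FCS without antibiotics a day before lipofection (Lipofectamine 2000, 0.8 µg plasmid) with 972 bp CXCL10 promoter, NF-κB, GAS/Stat1 or ISRE luciferase reporters plus pRL-CMV. Stimulated 24 h with 10 ng/mL TNF-α, 10 ng/mL IFN-γ, 5 ng/mL IL-1β ± compound; Dual-Glo firefly/Renilla read. Stimulation-only = 100%; mean ± SEM, ≥3 experiments.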

[2] = biological target: Nuclear factor NF-kappa-B complex (Homo sapiens) (UniProt Q00653+P19838+Q04206); assay: Inhibition of NF-kappaB (unknown origin)-induced human CXCL10 (972 bp) promoter activity expressed in TNF-alpha/IFN-gamma/IL-1beta-stimulated human DLD1 cells up to 260 uM after 24 hrs by luciferase reporter assay; details: DLD-1; summary of the method: as §1
Chain of Nuclear factor NF-kappa-B complex (Homo sapiens) (P19838 whole entry, looked up): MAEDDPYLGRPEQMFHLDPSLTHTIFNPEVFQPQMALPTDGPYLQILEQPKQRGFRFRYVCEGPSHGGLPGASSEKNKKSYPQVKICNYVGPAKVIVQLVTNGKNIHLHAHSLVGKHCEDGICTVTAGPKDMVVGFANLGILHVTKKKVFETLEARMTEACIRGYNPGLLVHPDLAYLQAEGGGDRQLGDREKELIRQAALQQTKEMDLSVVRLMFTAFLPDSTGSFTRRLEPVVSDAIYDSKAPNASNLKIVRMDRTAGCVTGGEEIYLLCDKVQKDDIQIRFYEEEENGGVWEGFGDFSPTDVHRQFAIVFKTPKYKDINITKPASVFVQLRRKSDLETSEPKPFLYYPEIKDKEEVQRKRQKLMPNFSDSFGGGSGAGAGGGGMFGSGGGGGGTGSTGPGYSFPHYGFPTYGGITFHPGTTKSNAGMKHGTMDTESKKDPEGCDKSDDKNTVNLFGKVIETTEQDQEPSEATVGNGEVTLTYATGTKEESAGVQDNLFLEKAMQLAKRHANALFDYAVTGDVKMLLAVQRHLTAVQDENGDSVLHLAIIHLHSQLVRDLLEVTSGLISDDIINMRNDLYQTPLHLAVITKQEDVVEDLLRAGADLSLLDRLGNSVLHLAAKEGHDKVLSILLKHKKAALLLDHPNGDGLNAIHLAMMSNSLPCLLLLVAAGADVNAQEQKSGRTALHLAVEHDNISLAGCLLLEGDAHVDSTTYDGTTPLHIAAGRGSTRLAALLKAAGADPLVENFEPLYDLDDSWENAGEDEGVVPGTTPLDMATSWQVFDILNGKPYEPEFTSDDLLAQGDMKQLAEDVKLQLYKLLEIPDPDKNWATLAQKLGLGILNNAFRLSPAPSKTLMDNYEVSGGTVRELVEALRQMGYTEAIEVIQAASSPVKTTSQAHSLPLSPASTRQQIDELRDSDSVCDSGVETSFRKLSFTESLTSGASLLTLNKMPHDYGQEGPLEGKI
Chain of Nuclear factor NF-kappa-B complex (Homo sapiens) (Q00653 whole entry, looked up): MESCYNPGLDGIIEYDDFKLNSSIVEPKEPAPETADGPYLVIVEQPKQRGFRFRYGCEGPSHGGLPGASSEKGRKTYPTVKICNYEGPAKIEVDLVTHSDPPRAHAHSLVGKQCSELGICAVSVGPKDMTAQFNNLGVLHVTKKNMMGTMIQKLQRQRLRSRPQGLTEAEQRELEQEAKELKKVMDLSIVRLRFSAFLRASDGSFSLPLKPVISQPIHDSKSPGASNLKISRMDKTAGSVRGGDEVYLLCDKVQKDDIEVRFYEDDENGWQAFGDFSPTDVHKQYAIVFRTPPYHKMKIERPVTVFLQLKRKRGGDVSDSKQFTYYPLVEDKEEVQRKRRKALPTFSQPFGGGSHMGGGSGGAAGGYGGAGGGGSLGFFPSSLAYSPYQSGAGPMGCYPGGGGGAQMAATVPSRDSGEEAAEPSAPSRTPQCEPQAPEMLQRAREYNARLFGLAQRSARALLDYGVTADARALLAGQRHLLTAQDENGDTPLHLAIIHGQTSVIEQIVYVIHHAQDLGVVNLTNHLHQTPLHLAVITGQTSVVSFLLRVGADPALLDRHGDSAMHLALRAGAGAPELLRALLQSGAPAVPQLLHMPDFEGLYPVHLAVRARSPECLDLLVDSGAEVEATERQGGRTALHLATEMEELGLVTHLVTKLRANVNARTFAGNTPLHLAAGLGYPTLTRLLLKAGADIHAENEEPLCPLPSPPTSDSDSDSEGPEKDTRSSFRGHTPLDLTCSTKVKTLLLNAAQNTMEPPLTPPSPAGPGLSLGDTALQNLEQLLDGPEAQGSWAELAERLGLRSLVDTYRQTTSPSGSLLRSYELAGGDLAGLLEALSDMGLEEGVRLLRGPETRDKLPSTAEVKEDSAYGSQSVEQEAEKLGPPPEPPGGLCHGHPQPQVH
Chain of Nuclear factor NF-kappa-B complex (Homo sapiens) (Q04206 whole entry, looked up): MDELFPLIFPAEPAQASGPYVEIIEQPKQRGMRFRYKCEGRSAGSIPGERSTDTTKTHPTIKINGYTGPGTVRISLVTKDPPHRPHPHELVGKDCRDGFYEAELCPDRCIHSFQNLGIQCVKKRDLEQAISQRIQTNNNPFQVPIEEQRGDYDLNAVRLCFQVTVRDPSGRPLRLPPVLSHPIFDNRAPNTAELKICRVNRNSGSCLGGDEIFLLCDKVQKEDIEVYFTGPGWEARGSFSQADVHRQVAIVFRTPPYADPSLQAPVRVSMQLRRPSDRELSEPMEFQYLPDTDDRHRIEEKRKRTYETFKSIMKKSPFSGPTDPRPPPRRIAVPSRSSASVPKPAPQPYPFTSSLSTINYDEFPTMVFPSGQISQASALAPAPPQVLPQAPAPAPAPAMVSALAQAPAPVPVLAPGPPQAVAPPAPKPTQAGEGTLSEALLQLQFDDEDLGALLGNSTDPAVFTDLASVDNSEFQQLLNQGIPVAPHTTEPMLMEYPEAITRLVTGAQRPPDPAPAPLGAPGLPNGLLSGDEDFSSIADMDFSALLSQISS

[3] = biological target: T1, Signal transducer and activator of transcription 1-alpha/beta (Homo sapiens) (UniProt P42224); assay: Inhibition of Stat1 (unknown origin)-induced human CXCL10 (972 bp) promoter activity expressed in TNF-alpha/IFN-gamma/IL-1beta-stimulated human DLD1 cells up to 260 uM after 24 hrs by luciferase reporter assay; details: DLD-1; summary of the method: as §1
T1 sequence (whole entry): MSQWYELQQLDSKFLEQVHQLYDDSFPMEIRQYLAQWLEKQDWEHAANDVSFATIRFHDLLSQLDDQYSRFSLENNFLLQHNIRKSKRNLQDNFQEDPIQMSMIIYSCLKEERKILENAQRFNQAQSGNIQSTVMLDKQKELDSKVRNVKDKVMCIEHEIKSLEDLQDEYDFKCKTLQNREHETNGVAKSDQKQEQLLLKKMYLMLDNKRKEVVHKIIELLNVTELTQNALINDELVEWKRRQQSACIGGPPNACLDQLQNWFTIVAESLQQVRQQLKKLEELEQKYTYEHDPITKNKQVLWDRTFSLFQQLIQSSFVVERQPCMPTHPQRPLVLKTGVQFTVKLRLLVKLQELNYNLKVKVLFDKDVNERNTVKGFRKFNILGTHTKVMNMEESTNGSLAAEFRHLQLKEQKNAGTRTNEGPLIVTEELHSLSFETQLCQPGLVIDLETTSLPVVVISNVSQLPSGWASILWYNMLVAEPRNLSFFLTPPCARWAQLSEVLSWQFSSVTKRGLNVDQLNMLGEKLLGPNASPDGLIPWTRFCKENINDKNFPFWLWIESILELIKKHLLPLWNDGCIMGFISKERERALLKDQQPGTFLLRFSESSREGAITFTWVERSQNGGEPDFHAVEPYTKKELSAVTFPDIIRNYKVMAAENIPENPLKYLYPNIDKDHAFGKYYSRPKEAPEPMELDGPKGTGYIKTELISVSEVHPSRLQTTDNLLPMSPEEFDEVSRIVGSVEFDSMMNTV

[4] = system: DLD-1; assay: Inhibition of TNF-alpha/IFN-gamma/IL-1beta-induced human CXCL10 (972 bp) promoter activity expressed in human DLD1 cells up to 260 uM after 24 hrs by luciferase reporter assay relative to untreated-control; summary of the method: as §1

Measured: inhibition

CCCCCC(=O)O[C@@H]1C=C2CO[C@@H](O)[C@]2(O)[C@@]2(C)[C@H](O)CCC(C)(C)[C@H]12
inactive: all assays above
